This is an account of results in ChEMBL document CHEMBL1125564, “Selective, centrally acting serotonin 5-HT2 antagonists. 2. Substituted 3-(4-fluorophenyl)-1H-indoles” (J Med Chem, 1992).

The target of test [1] is T1, Alpha-1A adrenergic receptor (Rattus norvegicus, UniProt P43140).
T1 sequence (P43140 whole entry): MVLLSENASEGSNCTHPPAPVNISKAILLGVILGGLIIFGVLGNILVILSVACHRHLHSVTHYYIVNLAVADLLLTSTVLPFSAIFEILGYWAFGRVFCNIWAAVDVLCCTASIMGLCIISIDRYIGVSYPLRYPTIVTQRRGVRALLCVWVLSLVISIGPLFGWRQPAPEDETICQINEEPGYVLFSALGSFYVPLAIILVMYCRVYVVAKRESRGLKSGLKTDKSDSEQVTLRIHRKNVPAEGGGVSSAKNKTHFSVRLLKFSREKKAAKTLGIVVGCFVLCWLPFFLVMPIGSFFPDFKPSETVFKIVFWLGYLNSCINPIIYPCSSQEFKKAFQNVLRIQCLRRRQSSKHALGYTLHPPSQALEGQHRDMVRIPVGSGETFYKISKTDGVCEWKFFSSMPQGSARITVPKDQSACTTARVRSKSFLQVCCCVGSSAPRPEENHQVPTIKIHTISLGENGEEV
Nature of the test: Displacement of [3H]prazosin from Alpha-1 adrenergic receptor in whole rat brain membranes. It is filed as cell membranes. In outline:
(§1)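 Two full concentration curves per compound, five concentrations in triplicate covering three decades. IC50 read from log-concentration curves, given as logarithmic mean of at least two determinations. Ratios beyond 3 × SD prompted extra runs, with outliers discarded.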

For the next test, the target named is D(2) dopamine receptor (Rattus norvegicus, UniProt P61169). As to the kind of experiment: Displacement of [3H]spiperone from Dopamine receptor D2 rat striatal membranes. The format is cell membranes, Membrane. In outline:
as §1

The target in test [2] is Serotonin 2 (5-HT2) receptor (Rattus norvegicus, UniProt P30994+P08909+P14842). As to the kind of experiment: Displacement of [3H]ketanserin from 5-hydroxytryptamine 2 receptor in rat cortical membranes. The format is cell membranes, Membrane. In outline:
as §1

In test [3] the test system is Rattus norvegicus. Nature of the test: Compound was evaluated for the inhibition of quipazine-induced head twitches after 24 hr (administered subcutaneously). The format is functional. The settings on record: sc. In outline:
(§2)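 Male Wistar rats (Mol:Wist, SPF, 170–270 g), at least four per dose, dosed sc or po 2 or 24 h before quipazine (15 μmol/kg, sc). Head twitches counted 30–40 min after quipazine and expressed as percent of a quipazine-treated control group. ED50 by log-probit analysis.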

The subject of test [4] is Rattus norvegicus. Nature of the test: Compound was evaluated for the inhibition of pergolide-induced reactions after 2 hr (administered subcutaneously). It is filed as functional. As to conditions: sc. In outline: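 Male Wistar rats with unilateral 6-OHDA lesions; test compound given sc 2 h before pergolide (0.05 μmol/kg, sc) to induce contralateral circling. Each dose scored as percent of the rat's mean control sessions 1 week before and 1 week after the test, at least four rats per dose. ED50 by log-probit analysis.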

Test [5] concerns Rattus norvegicus. As to the kind of experiment: Compound was evaluated for the inhibition of quipazine-induced head twitches after 2 hr (administered subcutaneously). It is filed as functional. The settings on record: sc. In outline: as §2
In test [6] the test system is Rattus norvegicus. Nature of the test: Compound was evaluated for the inhibition of quipazine-induced head twitches after 24 hr (administered perorally). The settings on record: po. The format is functional. In outline:
as §2

Chain of D(2) dopamine receptor (P61169 whole entry): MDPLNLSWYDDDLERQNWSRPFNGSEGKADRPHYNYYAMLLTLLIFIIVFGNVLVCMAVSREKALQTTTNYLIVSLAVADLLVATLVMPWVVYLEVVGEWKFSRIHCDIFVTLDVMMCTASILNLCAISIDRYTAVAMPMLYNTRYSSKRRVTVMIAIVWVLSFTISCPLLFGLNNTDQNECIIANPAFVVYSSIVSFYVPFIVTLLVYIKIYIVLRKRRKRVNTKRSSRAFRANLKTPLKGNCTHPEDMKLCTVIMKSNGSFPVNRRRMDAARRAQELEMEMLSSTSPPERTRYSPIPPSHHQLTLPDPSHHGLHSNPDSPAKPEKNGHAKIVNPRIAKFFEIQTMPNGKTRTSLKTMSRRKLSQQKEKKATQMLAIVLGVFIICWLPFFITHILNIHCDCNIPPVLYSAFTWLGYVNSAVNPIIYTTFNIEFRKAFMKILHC

On to `CC(C)N1CCN(CCN2CCC(c3cn(-c4ccc(F)cc4)c4cc(Cl)ccc34)CC2)C1=O`, for which, in test [1], the IC50 came out at 70 nM.
Consider `Cc1ccc2c(c1)c(-c1ccc(F)cc1)cn2C1=CCN(CCN2CCNC2=O)CC1`, for which the IC50 was found to be 280 nM at D(2) dopamine receptor, 1.5 nM in test [2] and 24 nM in test [1].
For `O=C1NCCN1CCN1CCC(n2cc(-c3ccc(F)cc3)c3ccc(Cl)cc32)CC1`, the values for the 50% effective dose (ED50) in the test with Rattus norvegicus [3], in the test on Rattus norvegicus [4] and in the test with Rattus norvegicus [5] were 0.68 µmol/kg, 9.3 µmol/kg and 0.3 µmol/kg, respectively. Further, the IC50 in test [2] worked out at 1.9 nM; in test [1], 11 nM.
In the case of `Cc1ccc2c(c1)c(-c1ccc(F)cc1)c(C)n2C1CCN(CCN2CCNC2=O)CC1`, the 50% effective dose (ED50) with Rattus norvegicus [3] was 0.0041 µmol/kg; in the test on Rattus norvegicus [4] it was greater than 23 µmol/kg; in the test with Rattus norvegicus [6] it was 0.038 µmol/kg; in the test on Rattus norvegicus [5] it was 0.096 µmol/kg. The results for the IC50 in test [2] and in test [1] were 3.4 nM and 2300 nM, respectively.
In test [1], `O=C1NCCN1CCN1CCC(c2cn(-c3ccc(F)cc3)c3ccc(Cl)cc23)CC1` [SERTINDOLE] displayed an IC50 of 3.4 nM.
With `Cc1ccc2c(c1)c(-c1ccc(F)cc1)cn2C1CCN(CCNC(=O)N(C)C)CC1`, the figures for the IC50 in test [2] and in test [1] were 2.3 nM and 89 nM, respectively.
As to `Cc1ccc2c(c1)c(-c1ccc(F)cc1)c(C)n2C1=CCN(CCN2CCNC2=O)CC1`, the half-inhibitory concentration (IC50) in test [2] was determined as 2.8 nM; in test [1] it was 1000 nM.
For the compound `Cc1ccc2c(c1)c(-c1ccc(F)cc1)cn2C1CCN(CCN2CCNC2=O)CC1`, the ED50 is 0.0081 µmol/kg in the test with Rattus norvegicus [3], greater than 24 µmol/kg in the test on Rattus norvegicus [4], 0.0041 µmol/kg in the test on Rattus norvegicus [6] and 0.019 µmol/kg in the test with Rattus norvegicus [5]. The IC50 in test [2] stood at 1.6 nM; in test [1], 71 nM.
As to `Cc1ccc2c(c1)c(-c1ccc(F)cc1)c(C)n2C1CCN(C)CC1`, the ED50 was 0.028 µmol/kg in the test with Rattus norvegicus [3], greater than 30 µmol/kg in the test with Rattus norvegicus [4], 0.046 µmol/kg with Rattus norvegicus [6] and 0.25 µmol/kg in the test with Rattus norvegicus [5]. In addition, the IC50 in test [2] was found to be 5.3 nM; in test [1] it was 2700 nM.
As to `O=C1NCCN1CCN1CCC(n2cc(-c3ccc(F)cc3)c3ccccc32)CC1`, the half-maximal inhibitory concentration (IC50) was 3.1 nM in test [2] and 6.3 nM in test [1].
Regarding `CNC(=O)N(C)CCN1CCC(n2cc(-c3ccc(F)cc3)c3cc(C)ccc32)CC1`, the IC50 on D(2) dopamine receptor was 1200 nM; in test [2], 2.2 nM; in test [1], 54 nM. For the same compound, the ED50 in the test on Rattus norvegicus [3] is 0.0021 µmol/kg; in the test on Rattus norvegicus [4], greater than 22 µmol/kg; in the test with Rattus norvegicus [6] it was 0.004 µmol/kg; with Rattus norvegicus [5] it was 0.036 µmol/kg.
With `O=C1NCCN1CCN1CCC(n2cc(-c3ccc(F)cc3)c3cc(Cl)ccc32)CC1`, the IC50 in test [2] came to 5.7 nM; in test [1], 67 nM.
For the compound `Cc1cccc2c(-c3ccc(F)cc3)cn(C3CCN(CCN4CCNC4=O)CC3)c12`, the values for the IC50 (on D(2) dopamine receptor; in test [2]; in test [1]) were 370 nM, 3.6 nM and 23 nM, respectively.
As for `O=C1NCCN1CCN1CCC(n2cc(-c3ccc(F)cc3)c3cc(C(F)(F)F)ccc32)CC1`, the values for the IC50 (on D(2) dopamine receptor; in test [2]; in test [1]) were 2500 nM, 9.3 nM and 190 nM, respectively.
For the compound `Cc1ccc2c(c1)c(-c1ccc(F)cc1)cn2C1CCN(C)CC1`, the IC50 in test [2] was 4.5 nM; in test [1], 190 nM.
Taken in the same sequence, the figures for `O=C1NCCN1CCN1CCC(n2cc(-c3ccc(F)cc3)c3cc(F)ccc32)CC1` were 3.2 nM and 19 nM.
Taken in the same sequence, the figures for `Cc1ccc2c(c1)c(-c1ccc(F)cc1)cn2N1CCN(C)CC1` were 15 nM and 500 nM.
Regarding `Cc1cccc2c(-c3ccc(F)cc3)cn(C3=CCN(CCN4CCNC4=O)CC3)c12`, the IC50 on D(2) dopamine receptor was 530 nM; in test [2], 5.8 nM; in test [1], 27 nM.
Regarding `Cc1ccc2c(c1)c(-c1ccc(F)cc1)cn2C1CCN(CCN2CCN(C(C)C)C2=O)CC1`, the ED50 in the test on Rattus norvegicus [3] is 0.014 µmol/kg; in the test with Rattus norvegicus [4], greater than 18 µmol/kg; in the test with Rattus norvegicus [6], 0.019 µmol/kg; with Rattus norvegicus [5], 0.062 µmol/kg. Moreover, the IC50 amounted to 2.7 nM in test [2] and 280 nM in test [1].
As for `Cc1cccc2c1c(-c1ccc(F)cc1)cn2C1CCN(CCN2CCNC2=O)CC1`, the results for the IC50 (on D(2) dopamine receptor; in test [2]; in test [1]) were 200 nM, 7.9 nM and 34 nM, respectively.
